Data on 21 compounds can be found in ChEMBL document CHEMBL3877261, “New azepino[4,3-b]indole derivatives as nanomolar selective inhibitors of human butyrylcholinesterase showing protective effects against NMDA-induced neurotoxicity” (Eur J Med Chem, 2017).

Active and inactive are the calls of the source. The rule behind the calls is not given here. Some results are limits rather than exact numbers.

The target in data set [1] is Cholinesterase (Equus caballus) (UniProt P81908). Put plainly: Inhibition of horse serum BChE at 10 uM pretreated for 20 mins followed by butyrylthiocholine iodide substrate addition measured for 5 mins by Ellman's method relative to control. The gist of the method: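 Ellman colorimetric assay. BChE (0.9 U/mL stock in 0.1 M PB pH 8.0) with DTNB (3.3 mM stock in pH 7.0 PB plus NaHCO₃) and inhibitor (1×10^-4 to 1×10^-9 M, five to seven concentrations; or single 10 µM point) preincubated 20 min at 25 °C. Butyrylthiocholine iodide (0.05 mM stock) then added and absorbance read at 412 nm for 5.0 min. IC50 from nonlinear regression of log response curves, mean of ≥3 independent runs.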
In general terms: DTNB colorimetry detects thiols as they appear.

A short description of data set [2]: Cytotoxicity against human MCF7 cells assessed as growth inhibition measured after 48 hrs by MTT assay. The format is toxicity, cell-based. The gist of the method: (§1)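 Cells kept in DMEM with 10% FBS, 2 mM L-glutamine, penicillin/streptomycin, 37 °C, 5% CO₂. Seeded ~5,000 cells/well, 1 day, then exposed to compound at 0.1-500 µM for 48 h. MTT 0.5% (w/v) added for 4 h, formazan dissolved in DMSO/ethanol 1:1, absorbance read. Triplicates, as % of untreated control. GI50 from concentration-response curves.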
In general terms: Tetrazolium dyes change colour on reduction, which living cells bring about.

The nature of data set [3]: Neurotoxicity against human U87 cells assessed as growth inhibition measured after 48 hrs by MTT assay. The format is toxicity, cell-based, U-87MG ATCC. The gist of the method:
as §1

A short description of data set [4]: Hepatotoxicity against human HepG2 cells assessed as growth inhibition measured after 48 hrs by MTT assay. The format is toxicity, cell-based. The gist of the method: as §1
For data set [5], the target named is Acetylcholinesterase (Electrophorus electricus, UniProt O42275). In words: Inhibition of electric eel AChE pretreated for 20 mins followed by acetylthiocholine iodide substrate addition measured for 5 mins by Ellman's method.
Data set [6] addresses T1, Cholinesterase (Equus caballus, UniProt P81908). Put plainly: Inhibition of horse serum BChE pretreated for 20 mins followed by butyrylthiocholine iodide substrate addition measured for 5 mins by Ellman's method.
The nature of data set [7]: Neurotoxicity against human SH-SY5Y cells assessed as growth inhibition measured after 48 hrs by MTT assay. Format: toxicity, cell-based. The following applies: for GI50 at 48 h: SH-SY5Y cells; for growth inhibition (GI): sh-sy5y, 48 h. An outline of the steps: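 SH-SY5Y grown in DMEM/10% FBS, then treated in reduced-serum (2% FBS) medium. Compounds from 20 mM DMSO stock, tested at 0.1-1000 µM for 48 h after 1-day attachment at ~5,000 cells/well. MTT 4 h, DMSO/ethanol solubilization, absorbance. Triplicate wells, % of untreated control. GI50 from dose-response.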

Data set [8] deals with T2, Acetylcholinesterase (Homo sapiens, UniProt P22303). In words: Inhibition of human AChE pretreated for 20 mins followed by acetylthiocholine iodide substrate addition measured for 5 mins by Ellman's method. An outline of the steps:
(§2)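 Ellman colorimetric assay with DTNB (3.3 mM stock, pH 7.0 PB). Test compound (five to seven concentrations, 1×10^-4 to 1×10^-9 M; or single 10 µM point) preincubated with enzyme 20 min at 25 °C in 0.1 M PB pH 8.0. Rate followed at 412 nm for 5.0 min after adding thiocholine substrate (0.05 mM). IC50 by nonlinear regression, mean of ≥3 independent determinations.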

Data set [9] has as its target Cholinesterase (Homo sapiens, UniProt P06276). In words: Inhibition of human BChE pretreated for 20 mins followed by butyrylthiocholine iodide substrate addition measured for 5 mins by Ellman's method. The gist of the method:
as §2

Data set [10] can be described thus: Neuroprotective activity against NMDA-induced toxicity in human SH-SY5Y cells assessed as cell viability at 5 uM incubated for 48 hrs by MTT assay relative to control. Conditions: read-out: Activity. The format is functional. The gist of the method: (§3)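 SH-SY5Y in DMEM with 2% FBS, seeded ~5,000 cells/well and grown 1 day. Co-exposed 48 h at 37 °C to NMDA (250 µM final) plus test compound. MTT (0.5% w/v) added for 4 h, formazan dissolved in DMSO/ethanol 1:1, absorbance read. Triplicates as % of untreated control, mean ± SEM; one-way ANOVA with Dunnett's test.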

Data set [11] can be described thus: Neuroprotective activity against NMDA-induced toxicity in human SH-SY5Y cells assessed as cell viability at 0.5 uM incubated for 48 hrs by MTT assay relative to control. The format is functional. Conditions: read-out: Activity. An outline of the steps: as §3
Another data set relates to SH-SY5Y. Put plainly: Neuroprotective activity against NMDA-induced toxicity in human SH-SY5Y cells assessed as increase in cell viability at 0.5 uM incubated for 48 hrs by MTT assay. The format is functional, cell-based. The gist of the method:
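SH-SY5Y at ~5,000 cells/well in reduced-serum (2% FBS) medium co-exposed 48 h at 37 °C to NMDA (250 µM final) and compound. Viability by MTT, as % of NMDA-untreated cells. Mean ± SEM; one-way ANOVA with Dunnett's test, P < 0.05 significant.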

Data set [12] addresses T1, Cholinesterase. In words: Stability assessed as horse serum BChE mediated compound hydrolysis at 300 x 10^-6M at pH 8 measured every 5 mins for 1 hr by UV-Vis spectra analysis. The format is ADME. The following applies: buffer, pH 8, 1 h, 300 µM.
Data set [13] deals with T1, Cholinesterase. Put plainly: Competitive inhibition of horse serum BChE in presence of varying levels of butyrylthiocholine iodide substrate by Lineweaver-burk plot method. The gist of the method: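 Lineweaver-Burk fit (1/v vs 1/[S]) using fixed enzyme at 0.09 U×mL^-1, substrate varied 25−250 µM, run without inhibitor and with inhibitor at four concentrations spanning 0.5-5.0 nM.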

For data set [14], the target named is T2, Acetylcholinesterase. In words: Inhibition of human AChE at 10 uM pretreated for 20 mins followed by acetylthiocholine iodide substrate addition measured for 5 mins by Ellman's method relative to control. The gist of the method: as §2
Data set [15] concerns the target T1, Cholinesterase. In words: Stability assessed as horse serum BChE mediated compound hydrolysis at 300 x 10^-7M at pH 8 measured every 5 mins for 1 hr by UV-Vis spectra analysis. Format: ADME. The following applies: buffer, pH 8, 1 h, 30 µM.

Acetylcholinesterase (Electrophorus electricus, UniProt O42275), sequence (O42275 whole entry): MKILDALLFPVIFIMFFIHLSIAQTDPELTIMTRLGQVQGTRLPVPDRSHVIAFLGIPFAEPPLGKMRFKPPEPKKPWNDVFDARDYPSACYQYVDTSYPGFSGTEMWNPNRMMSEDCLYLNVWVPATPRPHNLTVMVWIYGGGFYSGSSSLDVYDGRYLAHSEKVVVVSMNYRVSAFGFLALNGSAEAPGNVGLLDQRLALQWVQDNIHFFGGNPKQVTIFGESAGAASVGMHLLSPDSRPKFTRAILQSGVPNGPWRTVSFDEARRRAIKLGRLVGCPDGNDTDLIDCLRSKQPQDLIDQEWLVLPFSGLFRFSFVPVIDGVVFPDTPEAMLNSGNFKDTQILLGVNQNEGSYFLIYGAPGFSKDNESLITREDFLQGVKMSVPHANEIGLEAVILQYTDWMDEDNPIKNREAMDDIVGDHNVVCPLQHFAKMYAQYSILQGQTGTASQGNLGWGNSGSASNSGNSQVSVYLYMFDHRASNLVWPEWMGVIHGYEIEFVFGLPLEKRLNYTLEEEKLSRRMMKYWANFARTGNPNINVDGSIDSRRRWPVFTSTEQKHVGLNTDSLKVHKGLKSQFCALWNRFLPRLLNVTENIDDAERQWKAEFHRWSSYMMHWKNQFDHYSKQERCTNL
Cholinesterase (Homo sapiens, UniProt P06276), sequence (P06276 whole entry): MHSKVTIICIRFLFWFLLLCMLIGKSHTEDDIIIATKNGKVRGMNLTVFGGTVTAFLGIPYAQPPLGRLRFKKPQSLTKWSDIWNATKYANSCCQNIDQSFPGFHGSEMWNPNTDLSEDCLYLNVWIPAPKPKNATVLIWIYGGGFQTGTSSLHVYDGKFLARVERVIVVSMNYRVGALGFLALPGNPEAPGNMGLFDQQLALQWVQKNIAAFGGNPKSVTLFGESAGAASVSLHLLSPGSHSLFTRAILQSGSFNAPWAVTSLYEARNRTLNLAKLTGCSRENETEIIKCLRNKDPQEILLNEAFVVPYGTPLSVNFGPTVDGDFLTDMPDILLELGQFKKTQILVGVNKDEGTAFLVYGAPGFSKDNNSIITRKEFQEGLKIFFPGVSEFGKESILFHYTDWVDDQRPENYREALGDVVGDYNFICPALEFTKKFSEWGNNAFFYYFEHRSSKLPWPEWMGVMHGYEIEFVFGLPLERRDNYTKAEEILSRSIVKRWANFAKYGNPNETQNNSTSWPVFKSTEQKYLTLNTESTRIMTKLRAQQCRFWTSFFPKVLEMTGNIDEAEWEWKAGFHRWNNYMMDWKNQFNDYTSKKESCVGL
T2 sequence (P22303 whole entry): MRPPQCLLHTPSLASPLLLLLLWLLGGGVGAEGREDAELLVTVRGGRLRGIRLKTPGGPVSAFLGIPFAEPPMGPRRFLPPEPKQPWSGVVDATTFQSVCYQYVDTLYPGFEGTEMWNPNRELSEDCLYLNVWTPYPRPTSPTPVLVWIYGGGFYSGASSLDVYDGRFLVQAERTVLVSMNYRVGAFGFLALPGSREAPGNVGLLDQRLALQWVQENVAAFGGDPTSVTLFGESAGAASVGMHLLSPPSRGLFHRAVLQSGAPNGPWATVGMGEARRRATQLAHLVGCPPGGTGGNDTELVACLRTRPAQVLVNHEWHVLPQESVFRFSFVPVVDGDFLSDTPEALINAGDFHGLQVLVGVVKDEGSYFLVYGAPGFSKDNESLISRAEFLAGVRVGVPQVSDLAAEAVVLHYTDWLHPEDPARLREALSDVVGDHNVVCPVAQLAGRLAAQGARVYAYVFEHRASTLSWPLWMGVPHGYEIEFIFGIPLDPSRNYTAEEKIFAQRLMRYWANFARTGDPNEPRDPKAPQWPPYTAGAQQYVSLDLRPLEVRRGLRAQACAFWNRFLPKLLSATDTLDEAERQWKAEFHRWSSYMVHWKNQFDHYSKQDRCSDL
T1 sequence (P81908 whole entry): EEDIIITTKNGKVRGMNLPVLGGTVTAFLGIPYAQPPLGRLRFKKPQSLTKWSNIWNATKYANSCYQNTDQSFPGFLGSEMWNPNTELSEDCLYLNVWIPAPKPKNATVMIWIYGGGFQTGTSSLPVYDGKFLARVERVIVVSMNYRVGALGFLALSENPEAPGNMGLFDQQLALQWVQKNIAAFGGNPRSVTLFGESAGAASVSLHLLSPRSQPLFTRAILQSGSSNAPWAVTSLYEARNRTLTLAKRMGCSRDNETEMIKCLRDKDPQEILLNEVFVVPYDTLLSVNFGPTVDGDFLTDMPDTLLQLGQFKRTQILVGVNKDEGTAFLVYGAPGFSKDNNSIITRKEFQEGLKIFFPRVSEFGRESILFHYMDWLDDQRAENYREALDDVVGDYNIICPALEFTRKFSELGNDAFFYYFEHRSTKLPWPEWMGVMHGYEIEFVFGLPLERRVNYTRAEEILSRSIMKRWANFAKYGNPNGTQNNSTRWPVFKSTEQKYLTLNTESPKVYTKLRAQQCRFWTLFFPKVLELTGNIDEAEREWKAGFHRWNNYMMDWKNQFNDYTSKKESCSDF
Cholinesterase (Equus caballus), sequence (P81908 whole entry): as above

Usually inhibition stands for the drop in the measured response relative to a control, in per cent. As for `O/N=C1\CCCc2c1c1ccccc1n2CCc1ccccc1`, the inhibition in [1] was 5%.
As a reminder, the GI50 is the concentration at which growth is held to half of that of the control. For the compound `O=c1[nH]cc(F)c(=O)[nH]1` [FLUOROURACIL], the values for the GI50 at 48 h in data set [2], in data set [3] and in [4] were 4.5 µM, 13 µM and 7 µM, respectively.
The term IC50 denotes the concentration needed to halve the response being measured. Regarding `O=C1CCCc2c1c1ccccc1n2CCc1ccccc1`, the IC50 at Acetylcholinesterase [5] and at Cholinesterase [6] was 10 µM in each case.
On to `O=C1NCCCc2c1c1ccccc1n2CCc1ccc(F)cc1`, for which the GI50 at 48 h in data set [7] was 251 µM; in data set [2] it was more than 500 µM; in data set [3], more than 500 µM; in data set [4] it was 230 µM. Also, the “growth inhibition (GI)” value in data set [7] was “Dose-dependent effect”. Also, the IC50 came to 10 µM on Acetylcholinesterase [8], 5 µM on Cholinesterase [9] and 0.23 µM at Cholinesterase [6]. The viability at 5 µM in data set [10] was 76.6%.
For the compound `Cl.c1ccc(CCn2c3c(c4ccccc42)CNCCC3)cc1`, the viability at 0.5 µM in data set [11] was 76%. Moreover, the GI50 at 48 h in data set [7] amounted to 5.6 µM; in [2] it was 28 µM; in data set [3], 41 µM; in data set [4], 25 µM. The “growth inhibition (GI)” value in data set [7] is “Dose-dependent effect”. For the same compound, on Cholinesterase [6], the IC50 is 1.14 µM.
As for `CCOC(=O)CCCn1c2c(c3ccccc31)C(=O)NCCC2`, the IC50 at Acetylcholinesterase [5] is 60 µM; at Cholinesterase [6] it was 25.7 µM.
Consider `CCOC(=O)NCCCn1c2c(c3ccccc31)C(=O)NCCC2`, for which the results for the IC50 on Acetylcholinesterase [5] and on Cholinesterase [6] were 110 µM and 15 µM, respectively.
In the case of `CC12CC3CC(C)(C1)CC(N)(C3)C2` [MEMANTINE], in data set [7], the GI50 at 48 h worked out at 145 µM and the “growth inhibition (GI)” value is “Dose-dependent effect”. For the same compound, in data set [10], the viability at 5 µM turned out to be 68%.
For `O=C1NCCCc2c1c1ccccc1n2CCCc1ccccc1`, in [1], the inhibition was determined as 20%.
On to `CC(=O)OCCCCn1c2c(c3ccccc31)C(=O)NCCC2`, for which the IC50 on Cholinesterase [6] came to 10.7 µM.
Take `O=C1NCCCc2c1c1ccccc1n2CCc1ccccc1`: the result with SH-SY5Y was Active. In addition, the Stability result at Cholinesterase [12] is “Stable”. Further, the GI50 at 48 h in data set [7] worked out at 138 µM; in [2] it was 170 µM; in data set [3], 288 µM; in data set [4] it was 120 µM. Besides, the “growth inhibition (GI)” value in data set [7] is “Dose-dependent effect”. Also, the IC50 is 12.6 µM on Acetylcholinesterase [8], 0.013 µM at Cholinesterase [9], 20 µM on Acetylcholinesterase [5] and 0.024 µM at Cholinesterase [6]. In addition, the viability at 5 µM in [10] is 76.9%.
Consider `O=C1NCCCc2c1c1cc(F)ccc1n2CCc1ccccc1`, for which the IC50 on Cholinesterase [6] was 0.028 µM.
The same measure, in the same setting: next, `O=C1NCCCc2c1c1ccccc1n2CCc1cccc(Cl)c1`: 0.065 µM.
`CC(C)CCn1c2c(c3ccccc31)C(=O)NCCC2`: the IC50 on Acetylcholinesterase [5] was 100 µM; on Cholinesterase [6], 22.3 µM.
With `O=C1NCCCc2c1c1ccccc1n2CCc1ccc(Cl)cc1`, the IC50 at Cholinesterase [6] is 1.9 µM.
Still for that read-out and setting: next, `Cc1ccc(CCn2c3c(c4ccccc42)C(=O)NCCC3)cc1`: 68.2 µM.
Consider `O=C1NCCCc2c1c1ccccc1n2Cc1ccccc1`, for which the inhibition in [1] is 25%.
As for `CCCNC(=O)c1cn(CCc2ccccc2)c2ccccc12`, the IC50 at Acetylcholinesterase [5] is 10.3 µM; on Cholinesterase [6], 12.6 µM.
As for `CN1CCCc2c(c3ccccc3n2CCc2ccccc2)C1=O`, in data set [1], the inhibition worked out at 10%. Also, the IC50 on Acetylcholinesterase [5] came to 44.8 µM.
By Ki is commonly meant the equilibrium dissociation constant of an inhibitor or competing ligand from its target. As for `O=C1NCCCc2c1c1ccccc1n2CCc1cccc(F)c1`, the Ki at Cholinesterase [13] is 0.0007 µM. For the same compound, the inhibition on Acetylcholinesterase [14] was determined as 6%. In addition, the viability at 0.5 µM in data set [11] is 70%. Besides, the GI50 at 48 h is 2.61 µM in [7], 162 µM in data set [2], 162 µM in [3] and 159 µM in data set [4]. In data set [7], the “growth inhibition (GI)” value is recorded as “Dose-dependent effect”. The IC50 on Cholinesterase [9] is 0.0018 µM; on Cholinesterase [6] it was 0.0015 µM.
For the compound `O=C1CCCc2c(c3ccccc3n2CCc2ccccc2)N1`, the inhibition in data set [1] was determined as 25%. On Cholinesterase [15], the Stability result is “Stable”.
